Assay outcomes as filed in PubChem.
CAL PDZ FP-1 = untagged CAL PDZ binding inhibitors, primary screen, biochemical, fluorescence polarization, HTS; Golgi-associated PDZ and coiled-coil motif-containing protein (Homo sapiens), Q9HD26; purified CAL PDZ, TMR-peptide fluorescence polarization, 1 h; inhibition, % at 24.9 µM; 300,000 tested, 0.92% active;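 active = mean inhibition of at least 30% with at least half of replicates also reaching 30%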
Keap1 Nrf2 FP = Keap1-Nrf2 protein-protein interaction inhibitors, primary screen, biochemical, fluorescence polarization, single point; Kelch-like ECH-associated protein 1 (Homo sapiens), Q14145; Keap1 Kelch-Nrf2 peptide fluorescence polarization, 1536-well; inhibition, % at 9.4 µM; 340,000 tested, 0.15% active; in the data active = inhibition above about 12%;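 note: human Keap1 Kelch domain with fluorescein labeled Nrf2 9mer peptide probe; higher means more block of Keap1 binding to Nrf2 peptide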
A3A deaminase = APOBEC3A ssDNA deaminase inhibitors, primary screen, selectivity assay for APOBEC3G inhibitor project, biochemical, FAM/TAMRA oligo cleavage fluorescence. recombinant A3A, FAM/TAMRA ssDNA deamination fluorescence. 330,000 tested, 0.41% active. inhibition, % at 20 µM;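 active = at least 40% inhibition at 20 µM here, with at most 30% in a related deaminase screen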
A3G deaminase = APOBEC3G DNA deaminase inhibitors, primary screen, biochemical, fluorescence, single-stranded DNA substrate, uHTS; 330,000 tested, 0.28% active; inhibition, % at 20 µM; recombinant A3G, ssDNA deamination FAM/TAMRA fluorescence; AID 493012, 2011;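 active = inhibition of at least 40% at 20 µM, with no more than 30% in the related APOBEC3A deaminase screen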
Target sequence (Q9HC16 whole entry, looked up): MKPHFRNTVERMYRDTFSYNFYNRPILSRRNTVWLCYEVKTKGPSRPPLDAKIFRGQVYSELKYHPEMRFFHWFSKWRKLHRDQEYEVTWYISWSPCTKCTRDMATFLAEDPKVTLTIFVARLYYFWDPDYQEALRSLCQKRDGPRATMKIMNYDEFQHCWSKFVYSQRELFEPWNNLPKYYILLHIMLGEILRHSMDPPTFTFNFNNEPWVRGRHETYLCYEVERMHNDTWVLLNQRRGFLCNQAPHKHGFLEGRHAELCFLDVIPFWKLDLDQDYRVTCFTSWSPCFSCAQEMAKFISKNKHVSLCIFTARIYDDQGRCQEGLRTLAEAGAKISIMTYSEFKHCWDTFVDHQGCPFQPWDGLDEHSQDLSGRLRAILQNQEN
CAL PDZ FP-2 = CAL PDZ peptide-binding inhibitors, primary screen, biochemical, fluorescence polarization, Cer-tagged CAL PDZ, HTS. purified CAL PDZ, TMR-peptide fluorescence polarization, 1 h. inhibition, % at 20 µM. 330,000 tested, 0.02% active. AID 504414, 2011;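 active = highest replicate inhibition of at least 40%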
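Control set: unlabelled peptide and DMSO controls / Material: purified CerCALP PDZ construct / Timing: 1 h incubation at room temperature before polarization reading / Doses: 20 µM, one dose / Detection: fluorescence polarization (mP)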
C-LANA FP = inhibitors of KSHV C-LANA binding to DNA, primary screen, biochemical, fluorescence polarization, FAM-LBS DNA, MBP-C-LANA, single point; Kaposi's sarcoma herpesvirus LANA C-terminal domain (residues 932-1162) DNA binding; inhibition, % at 9 µM; 340,000 tested, 0.078% active;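 active = highest replicate inhibition at or above 60% at 9 µM, even if other replicates fall short; inactive = all replicates below 60% inhibition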
A3G conf = APOBEC3G deaminase inhibitor retest, confirmation, biochemical, fluorescence, single-stranded DNA substrate, single concentration; shares compounds with A3G deaminase; recombinant A3G ssDNA deaminase, UDG/FAM-TAMRA fluorescence; inhibition, % at 20 µM; 890 tested, 72% active;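 active = inhibition reaching a set limit in any replicate at 20 µM, the limit being 80% of the first screen's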
UDG A3G counter = E. coli UDG inhibitors, confirmation, counter-screen for APOBEC3G inhibitor project, biochemical, single concentration, fluorescence, FAM/TAMRA oligo; shares compounds with A3G deaminase; UDG counterscreen; inhibition, % at 20 µM; 710 tested, under 10 active;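 active = compounds giving 40% or more inhibition at 20 µM in any one of the three replicates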;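 note: inhibitors lower the FAM signal released by uracil excision and alkaline cleavage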
Target sequence (P12295 whole entry, looked up): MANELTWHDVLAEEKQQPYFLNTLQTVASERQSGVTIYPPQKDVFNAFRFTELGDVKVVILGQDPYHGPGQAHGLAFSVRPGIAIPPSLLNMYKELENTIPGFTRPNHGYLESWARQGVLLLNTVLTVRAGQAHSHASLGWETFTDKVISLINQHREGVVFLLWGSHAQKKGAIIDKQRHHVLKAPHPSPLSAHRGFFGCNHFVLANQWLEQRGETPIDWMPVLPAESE
DNA intercal 2 = DNA intercalator detection, dose response, counter-screen for C-LANA DNA-binding inhibitor project, biochemical, dry powder | AID 588364, 2011 | Acridine orange-DNA displacement, fluorescence polarization | shares compounds with C-LANA FP | 20 tested, under 10 active | AC50, µM (highest dose often 35 µM);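 active = signal drop with an AC50 no more than ten times the top valid dose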
Keap1 TSA = Keap1 Kelch domain binders by thermal stabilisation, dose response, biophysical, thermal shift, RT-PCR instrument, cherry-pick. delta Tm; stronger effect = higher value. shares compounds with Keap1 Nrf2 FP. max delta Tm, degrees C. 400 tested, 8% active. AID 651823, 2012; in the data active = max delta Tm above about 0.48 degrees C
Dye-only ctr = Sypro Orange dye melt without protein, dose response, artefact control for Keap1-Nrf2 interaction inhibitor project, biochemical, thermal shift counterscreen, cherry-pick. shares compounds with Keap1 Nrf2 FP. Sypro Orange dye-only thermal melt, no protein, delta Tm; top dose 26 µM. delta Tm, degrees C (no concentration beside the values). 140 tested, under 10 active. AID 651858, 2012;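 active = at highest dose tested, delta Tm positive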
Hits are given with their value; – = inactive; · = no result given; + = active, no number. Rows were chosen to be rich in hits. Some 1.7% of all compounds tested hit in one or more screens of this group.

SMILES | CAL PDZ FP-1 | Keap1 Nrf2 FP | A3A deaminase | A3G deaminase | CAL PDZ FP-2 | C-LANA FP | A3G conf | UDG A3G counter | others
NC(=O)C1C2C=CC(C2)C1c1ccccc1 (centres undefined) | – | – | · | · | – | – | · | ·
CN(C)S(=O)(=O)c1cc(C(=O)NC2CCSc3ccccc32)ccc1Cl (centres undefined) | · | · | · | · | · | · | · | · | DNA intercal 2=–
Cc1ccc(N2C(=O)[C@@H]3C(c4cccnc4)=NO[C@@H]3C2=O)cc1 | · | · | – | 56.6 | · | · | – | –
O=C(NCc1cccc(F)c1)c1cccc2c1C(=O)c1ccc(N3CCCC3)cc1S2(=O)=O | – | 14.6 | – | – | – | – | · | · | Keap1 TSA=–
Cc1noc(C)c1C(=O)OC(C)C(=O)NC(C)c1ccc(Cl)cc1Cl (centres undefined) | · | – | – | – | – | – | · | ·
CCc1ccccc1N(C(=O)c1snc(C(N)=O)c1N)C(C(=O)NCC1CCCO1)c1c[nH]c2ccccc12 (centres undefined) | – | – | – | – | – | – | · | ·
CC(C)CC1NC(=O)c2cc(Cl)ccc2-n2c1nc1cc(F)ccc1c2=O (centres undefined) | · | · | – | – | · | · | · | ·
O=C1CCCC(O)=C1N=Nc1ccc(C(=O)O)cc1 | – | – | – | – | – | 71.3 | · | · | DNA intercal 2=–
COc1cccc(NC(=O)CN(C)C(=O)Cc2n[nH]c(=O)c3ccccc23)c1 | · | – | – | – | – | – | · | ·
Nc1c(/C=C2\C=CC(=O)C(O)=C2)c(=O)nc2sc(CC(=O)N3CCCCC3)nn12 | · | · | · | · | · | · | · | · | DNA intercal 2=–
CC(C)Cn1c(-c2ccc(F)cc2)n[nH]c1=S | – | – | – | 40.8 | – | – | 81.7 | –
CCOC(=O)c1c(NC(C)=O)sc2c1CCC(C=O)=C2Sc1ccccc1 | – | – | – | 41.3 | – | – | – | –
CCOC(=O)c1sc(=S)n(-c2cc(OC)ccc2OC)c1N | – | – | – | 59.8 | – | – | – | ·
Cc1nc2c(cc1N)nc(C)n2Cc1ccccc1 | – | – | – | – | – | – | · | ·
Cc1cc(C)c2[nH]c(=S)cc(C)c2c1 | – | – | – | 72.7 | – | – | + | –
O=C(O)CCN(Cc1ccccc1)S(=O)(=O)c1ccc(Cl)cc1F | – | – | – | – | – | – | · | ·
O=C(O)c1cc(N2N=C(C(F)(F)F)/C(=C/C=C/c3ccco3)C2=O)ccc1Cl | – | 20.8 | · | · | · | 112.8 | · | · | DNA intercal 2=–;Keap1 TSA=0.68
Cc1ccc(S(=O)(=O)N(C)CC(=O)N2CCN(Cc3ccccc3)CC2)cc1 | – | – | – | – | – | – | · | ·
COc1ccc(S(=O)(=O)N2CCOCC2)cc1NC(=O)CNC(=O)c1cccs1 | – | – | – | – | – | – | · | ·
CCOC(=O)c1nn(-c2ccccc2)c(=O)c2c(N)scc12 | – | – | – | – | – | – | · | ·
COc1ccc(-c2cc(C(F)(F)F)c3c(N)c(C(=O)NCCSC)sc3n2)cc1 | – | 29.2 | – | – | – | – | · | · | DNA intercal 2=–;Keap1 TSA=–;Dye-only ctr=–
CCOC(=O)c1c(NC(=O)c2ccccc2Br)sc2c1CCc1ccccc1-2 | – | – | – | 46.1 | – | – | 33.1 | –
C=CCn1c(COc2ccccc2)nc2ccccc21 | – | – | – | – | – | – | · | ·
Cc1ccc(S(=O)(=O)NCC(=O)OCC(=O)Nc2ccc3c(c2)OCCO3)cc1 | · | 32 | – | – | – | – | · | · | Keap1 TSA=–;Dye-only ctr=–
CCc1ccc(N2CSC3=C(C#N)C(c4cccs4)CC(=O)N3C2)cc1 (centres undefined) | – | – | – | 49.2 | – | – | 50.1 | –
SMILES | CAL PDZ FP-1 | Keap1 Nrf2 FP | A3A deaminase | A3G deaminase | CAL PDZ FP-2 | C-LANA FP | A3G conf | UDG A3G counter | others
COc1cc2c3nnc(-c4ccccc4)c-3cn(Cc3ccc(F)cc3)c2cc1OC | – | – | – | – | – | – | · | ·
C/C=C/C=C\C(=O)Nc1cccc(C2=NOC3(C2)C[C@H](C(N)=O)N(C(=O)CC#N)C3)c1 (some centres undefined) | – | – | – | – | – | – | · | ·
O=C1C2C3C=CC(CO)(O3)C2C(=O)N1c1ccccc1-c1ccccc1 (centres undefined) | – | – | – | 59.7 | – | – | 68.9 | –
O=C(COC(=O)/C=C/c1ccccc1[N+](=O)[O-])Nc1ccc2[nH]c(=O)[nH]c2c1 | – | – | – | – | – | – | · | ·
O=C1C(=O)N(CCO)C(c2ccc(Br)cc2)/C1=C(\O)c1ccccc1 (centres undefined) | – | – | – | 44.8 | – | – | – | –
Cn1c(-c2sccc2OCc2ccccc2)n[nH]c1=S | – | – | – | 45.3 | – | – | 78.2 | –
FC(F)(F)c1ccccc1-n1c(-c2ccco2)n[nH]c1=S | – | – | – | – | · | – | · | ·
O=C(NNc1ccc(O)cc1)c1ccc(Br)cc1 | – | – | – | 52.7 | – | – | – | –
CCn1c(CSCc2ccccc2)n[nH]c1=S | – | – | – | 41 | – | – | 85 | –
Clc1ccc(-c2nnc3sc(-c4ccc(Br)o4)nn23)cc1 | – | – | – | – | · | 107.1 | · | · | DNA intercal 2=–
O=C(Cc1ccccc1)NCC(=O)OCC(=O)c1ccccc1Cl | – | – | – | – | – | – | · | ·
